The values below come from ChEMBL document CHEMBL4261658, “4-Hydroxy-3-nitro-5-ureido-benzenesulfonamides Selectively Target the Tumor-Associated Carbonic Anhydrase Isoforms IX and XII Showing Hypoxia-Enhanced Antiproliferative Profiles” (J Med Chem, 2018).

The target in one test is Carbonic anhydrase 9 (Homo sapiens, UniProt Q16790). The experiment in a line: Inhibition of carbonic anhydrase 9 (unknown origin) preincubated for 15 mins by stopped flow CO2 hydration assay.
In another test the target is Carbonic anhydrase 12 (Homo sapiens, UniProt O43570).
Sequence of Carbonic anhydrase 12 (O43570 whole entry): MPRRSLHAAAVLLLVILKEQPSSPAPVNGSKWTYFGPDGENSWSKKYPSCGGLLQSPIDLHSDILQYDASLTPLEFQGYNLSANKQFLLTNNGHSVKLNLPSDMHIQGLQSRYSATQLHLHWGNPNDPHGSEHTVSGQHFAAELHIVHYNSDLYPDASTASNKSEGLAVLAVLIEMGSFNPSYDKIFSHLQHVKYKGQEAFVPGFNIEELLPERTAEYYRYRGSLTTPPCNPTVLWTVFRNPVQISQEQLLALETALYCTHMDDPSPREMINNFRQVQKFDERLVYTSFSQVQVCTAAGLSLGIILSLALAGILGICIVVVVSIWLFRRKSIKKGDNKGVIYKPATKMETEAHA
In test [1] the test system is HT-29. The experiment in a line: Cytotoxicity against human HT-29 cells assessed as reduction in cell viability after 48 hrs under normoxic conditions by MTT assay. In kind it is functional, cell-based. The method, boiled down:
(§1)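 Cells cultured in high-glucose DMEM with 20% FBS at 37 °C and 5% CO2, seeded at 1x10^4/well, then dosed 24 h later (0–200 μM) for 48 h. Hypoxia: 1% O2, 5% CO2, balance N2 in a hypoxic workstation; normoxia: 20% O2 in air, 5% CO2. MTT (1 mg/ml) for 30 min at 37 °C, formazan dissolved in DMSO, A550. Untreated control set to 100%; quadruplicates, ≥3 cell batches, mean ± S.E.M.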
In general terms: Tetrazolium assays rely on reduction of a dye to a coloured formazan, in cell work by metabolically active cells.

Test [2] concerns MDA-MB-231. The test can be described thus: Cytotoxicity against human MDA-MB-231 cells assessed as reduction in cell viability after 48 hrs under normoxic conditions by MTT assay. In kind it is functional, cell-based. The method in brief:
as §1

Test [3] concerns PC-3. The experiment in a line: Cytotoxicity against human PC3 cells assessed as reduction in cell viability after 48 hrs under normoxic conditions by MTT assay. In kind it is functional, cell-based. The method in brief:
as §1

Test [4] concerns HT-29. The experiment in a line: Cytotoxicity against human HT-29 cells assessed as reduction in cell viability after 48 hrs under hypoxic conditions by MTT assay. In kind it is functional, cell-based. The method, boiled down: as §1
For test [5], the system named is MDA-MB-231. The test can be described thus: Cytotoxicity against human MDA-MB-231 cells assessed as reduction in cell viability after 48 hrs under hypoxic conditions by MTT assay. The class given is functional, cell-based. The method, boiled down: as §1
Test [6] deals with PC-3. The experiment in a line: Cytotoxicity against human PC3 cells assessed as reduction in cell viability after 48 hrs under hypoxic conditions by MTT assay. In kind it is functional, cell-based. The method, boiled down: as §1
The test system of test [7] is MDA-MB-231. The experiment in a line: Cytotoxicity against human MDA-MB-231 cells assessed as cell viability at 200 uM after 48 hrs under hypoxic conditions by MTT assay (reference value: 100%). The class given is functional. Particulars: MDA-MB-231, 48 h, read-out: Activity. The method in brief:
as §1

The test system of test [8] is MDA-MB-231. The experiment in a line: Cytotoxicity against human MDA-MB-231 cells assessed as cell viability at 30 uM after 48 hrs under normoxic conditions by MTT assay (reference value: 100%). In kind it is functional. Particulars: MDA-MB-231, 48 h, read-out: Activity. The method, boiled down:
as §1

Test [9] relates to MDA-MB-231. The experiment in a line: Cytotoxicity against human MDA-MB-231 cells assessed as cell viability at 100 uM after 48 hrs under normoxic conditions by MTT assay (reference value: 100%). Particulars: MDA-MB-231, 48 h, read-out: Activity. In kind it is functional. The method in brief: as §1
Test [10] deals with MDA-MB-231. The test can be described thus: Cytotoxicity against human MDA-MB-231 cells assessed as cell viability at 200 uM after 48 hrs under normoxic conditions by MTT assay (reference value: 100%). In kind it is functional. As to conditions: MDA-MB-231, 48 h, read-out: Activity. The method, boiled down: as §1
For test [11], the system named is MDA-MB-231. The experiment in a line: Cytotoxicity against human MDA-MB-231 cells assessed as cell viability at 100 uM after 48 hrs under hypoxic conditions by MTT assay (reference value: 100%). In kind it is functional. Particulars: MDA-MB-231, 48 h, read-out: Activity. The method in brief:
as §1

In test [12] the test system is MDA-MB-231. The experiment in a line: Cytotoxicity against human MDA-MB-231 cells assessed as cell viability at 30 uM after 48 hrs under hypoxic conditions by MTT assay (reference value: 100%). The class given is functional. As to conditions: MDA-MB-231, 48 h, read-out: Activity. The method in brief: as §1
In test [13] the test system is PC-3. The experiment in a line: Cytotoxicity against human PC3 cells assessed as cell viability at 30 uM after 48 hrs under normoxic conditions by MTT assay (reference value: 100%). As to conditions: PC-3, 48 h, read-out: Activity. In kind it is functional. The method in brief: as §1
Test [14] relates to PC-3. The experiment in a line: Cytotoxicity against human PC3 cells assessed as cell viability at 100 uM after 48 hrs under normoxic conditions by MTT assay (reference value: 100%). The class given is functional. Particulars: PC-3, 48 h, read-out: Activity. The method in brief: as §1
In test [15] the test system is PC-3. The test can be described thus: Cytotoxicity against human PC3 cells assessed as cell viability at 200 uM after 48 hrs under normoxic conditions by MTT assay (reference value: 100%). In kind it is functional. As to conditions: PC-3, 48 h, read-out: Activity. The method, boiled down: as §1
Test [16] relates to PC-3. The test can be described thus: Cytotoxicity against human PC3 cells assessed as cell viability at 30 uM after 48 hrs under hypoxic conditions by MTT assay (reference value: 100%). As to conditions: PC-3, 48 h, read-out: Activity. The class given is functional. The method, boiled down: as §1
In test [17] the test system is PC-3. The test can be described thus: Cytotoxicity against human PC3 cells assessed as cell viability at 100 uM after 48 hrs under hypoxic conditions by MTT assay (reference value: 100%). Particulars: PC-3, 48 h, read-out: Activity. In kind it is functional. The method in brief:
as §1

The subject of test [18] is PC-3. The experiment in a line: Cytotoxicity against human PC3 cells assessed as cell viability at 200 uM after 48 hrs under hypoxic conditions by MTT assay (reference value: 100%). The class given is functional. Particulars: PC-3, 48 h, read-out: Activity. The method in brief: as §1
For test [19], the system named is HT-29. The experiment in a line: Cytotoxicity against human HT-29 cells assessed as cell viability at 30 uM after 48 hrs under normoxic conditions by MTT assay (reference value: 100%). In kind it is functional. The method in brief:
as §1

Test [20] deals with HT-29. The experiment in a line: Cytotoxicity against human HT-29 cells assessed as cell viability at 100 uM after 48 hrs under normoxic conditions by MTT assay (reference value: 100%). The class given is functional. The method, boiled down: as §1
Test [21] concerns HT-29. The test can be described thus: Cytotoxicity against human HT-29 cells assessed as cell viability at 200 uM after 48 hrs under normoxic conditions by MTT assay (reference value: 100%). The class given is functional. The method in brief:
as §1

In test [22] the test system is HT-29. The test can be described thus: Cytotoxicity against human HT-29 cells assessed as cell viability at 30 uM after 48 hrs under hypoxic conditions by MTT assay (reference value: 100%). The class given is functional. The method, boiled down: as §1
The subject of test [23] is HT-29. The experiment in a line: Cytotoxicity against human HT-29 cells assessed as cell viability at 100 uM after 48 hrs under hypoxic conditions by MTT assay (reference value: 100%). The class given is functional. The method in brief: as §1
In test [24] the test system is HT-29. The experiment in a line: Cytotoxicity against human HT-29 cells assessed as cell viability at 200 uM after 48 hrs under hypoxic conditions by MTT assay (reference value: 100%). In kind it is functional. The method, boiled down: as §1
The mark [25] stands for this setting: Homo sapiens, HT-29, 48 h, read-out: Activity.

For orientation: Ki means a measure of affinity in units of concentration, obtained from inhibition or displacement. Higher therefore signals weaker binding. On to `Cc1cc(C)cc(NC(=O)Nc2cc(S(N)(=O)=O)cc([N+](=O)[O-])c2O)c1`, for which the Ki on Carbonic anhydrase 9 was 530 nM; on Carbonic anhydrase 12 it was 620 nM.
In general, IC50 refers to the concentration needed to halve the response being measured. For the compound `NS(=O)(=O)c1cc(NC(=O)Nc2ccc(F)cc2)c(O)c([N+](=O)[O-])c1`, the values for the Ki on Carbonic anhydrase 9 and at Carbonic anhydrase 12 were 340 nM and 500 nM, respectively. In addition, the Activity result in the test with HT-29 [1], in the test with MDA-MB-231 [2], in the test with PC-3 [3], with HT-29 [4], in the test with MDA-MB-231 [5] and in the test with PC-3 [6] was “Dose-dependent effect” each time. Moreover, the IC50 in the test with HT-29 [1] (HT-29, 48 h) is > 200 µM; in the test with MDA-MB-231 [2] (MDA-MB-231, 48 h), > 200 µM; in the test with PC-3 [3] (PC-3, 48 h) it was > 200 µM; in the test on HT-29 [4] (HT-29, 48 h) it was > 200 µM; in the test on MDA-MB-231 [5] (MDA-MB-231, 48 h), > 200 µM; with PC-3 [6] (PC-3, 48 h), 134 µM. In addition, the viability at 200 µM in the test on MDA-MB-231 [7] amounted to 61.7%; in the test on MDA-MB-231 [10] it was 90.3%; in the test on PC-3 [15], 56.2%; with PC-3 [18], 23.5%; with HT-29 [21] (setting [25]), 107%; in the test on HT-29 [24] (setting [25]), 79.3%. Besides, the viability at 30 µM in the test on MDA-MB-231 [8] was 100%; with MDA-MB-231 [12] it was 84.8%; with PC-3 [13], 86.9%; with PC-3 [16] it was 83%; in the test on HT-29 [19] (setting [25]) it was 110%; with HT-29 [22] (setting [25]), 90.8%. The viability at 100 µM in the test with MDA-MB-231 [9] came out at 92.8%; in the test with MDA-MB-231 [11] it was 68.4%; in the test on PC-3 [14] it was 71.7%; in the test with PC-3 [17], 61.3%; with HT-29 [20] (setting [25]) it was 112%; in the test with HT-29 [23] (setting [25]), 88.2%.
Turning to `NS(=O)(=O)c1cc(O)c(O)c([N+](=O)[O-])c1`, the results for the Ki at Carbonic anhydrase 9 and on Carbonic anhydrase 12 were 240 nM and 90 nM, respectively.
Consider `NS(=O)(=O)c1cc([N+](=O)[O-])c(OC(=O)c2ccccc2)c([N+](=O)[O-])c1`, for which the Ki at Carbonic anhydrase 9 is 90 nM; at Carbonic anhydrase 12, 70 nM.
As to `CC(=O)Nc1nnc(S(N)(=O)=O)s1` [ACETAZOLAMIDE], the Activity with HT-29 [19] is 96.9%; with HT-29 [20] it was 100.7%; in the test with HT-29 [21], 96.9%; in the test with HT-29 [22], 107.6%; with HT-29 [23], 101.7%; with HT-29 [24] it was 90.9%.
For `NS(=O)(=O)c1cc(NC(=O)N[C@@H]2C(O)O[C@@H](CO)[C@H](O)[C@H]2O)c(O)c([N+](=O)[O-])c1` (stereo partly drawn), the figures for the Ki at Carbonic anhydrase 9 and at Carbonic anhydrase 12 were 170 nM and 160 nM, respectively.
On to `NS(=O)(=O)c1ccc(O)c([N+](=O)[O-])c1`, for which the Ki was 120 nM on Carbonic anhydrase 9 and 160 nM at Carbonic anhydrase 12.
